According to ChEMBL document CHEMBL5661986, “Discovery of the SMYD3 Inhibitor BAY-6035 Using Thermal Shift Assay (TSA)-Based High-Throughput Screening” (SLAS Discov, 2021):
Values after ≈ are worked out from the molar mass of the structure shown. Active and inactive are the calls of the source. No cut-off for these calls is given here.

What was measured:
[1] = biological target: T1, Histone-lysine N-methyltransferase SMYD3 (Homo sapiens, UniProt Q9H7B4); experiment: Binding affinity to recombinant human SMYD3 expressed in Escherichia coli assessed as catalytic inhibition using DYDNPIFEKFGKGGTYPRRYHVSYHGK-Biotin as substrate by scintillation proximity assay
T1 sequence (Q9H7B4 whole entry): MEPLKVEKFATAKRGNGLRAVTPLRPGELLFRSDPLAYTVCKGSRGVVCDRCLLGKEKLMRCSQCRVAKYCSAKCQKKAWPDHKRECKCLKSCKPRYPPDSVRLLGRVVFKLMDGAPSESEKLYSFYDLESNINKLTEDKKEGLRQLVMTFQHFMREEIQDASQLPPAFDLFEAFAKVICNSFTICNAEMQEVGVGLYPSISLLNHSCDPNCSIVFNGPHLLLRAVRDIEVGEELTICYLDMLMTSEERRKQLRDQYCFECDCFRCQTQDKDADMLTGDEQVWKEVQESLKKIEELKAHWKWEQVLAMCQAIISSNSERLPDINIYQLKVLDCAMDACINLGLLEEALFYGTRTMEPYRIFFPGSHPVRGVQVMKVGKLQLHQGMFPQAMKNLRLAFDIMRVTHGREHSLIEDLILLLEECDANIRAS

[2] = biological target: T2, Histone-lysine N-methyltransferase SMYD3 (Homo sapiens) (UniProt Q9H7B4); settings: dose 120.0 µM
T2 sequence (whole entry): T1 sequence (Q9H7B4 whole entry)

[3] = Lipophilicity, log D of the compound at pH 7.5; format: physicochemical; settings: buffer
[4] = Kinetic solubility of the compound at pH 6.5; format: physicochemical; settings: buffer, read-out: Kinetic_solubility
[5] = biological target: N-lysine methyltransferase SMYD2 (Homo sapiens) (UniProt Q9NRG4); experiment: Binding affinity to recombinant human SMYD2 expressed in Sf9 insect cells assessed as change in melting temperature at 120 uM by SYPRO Orange staining based thermal shift assay
Sequence of N-lysine methyltransferase SMYD2 (Homo sapiens) (Q9NRG4 whole entry, the tested form may be a part): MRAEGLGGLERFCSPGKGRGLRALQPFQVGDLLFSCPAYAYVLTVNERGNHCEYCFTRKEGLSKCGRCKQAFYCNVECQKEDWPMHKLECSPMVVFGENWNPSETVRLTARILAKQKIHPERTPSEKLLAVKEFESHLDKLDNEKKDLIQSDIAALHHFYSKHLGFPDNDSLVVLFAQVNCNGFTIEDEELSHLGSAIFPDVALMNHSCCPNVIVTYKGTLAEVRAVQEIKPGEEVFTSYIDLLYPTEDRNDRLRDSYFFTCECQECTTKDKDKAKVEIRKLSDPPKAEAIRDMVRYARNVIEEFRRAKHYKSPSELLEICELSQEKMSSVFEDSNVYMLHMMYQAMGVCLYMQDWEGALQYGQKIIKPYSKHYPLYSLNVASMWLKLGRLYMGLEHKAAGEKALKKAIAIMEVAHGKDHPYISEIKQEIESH
Method in brief: (§1)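 SMYD1 (aa 2–490) or SMYD2 (aa 2–433), His-tagged from Sf9, Ni-NTA then gel filtration; melt at 1.4 µM protein, 8x SYPRO Orange in 20 mM Tris pH 8.0, 100 mM NaCl, 8.5% glycerol, 1.0 mM DTT; scan 25–80 °C at 0.1 °C/s; 4% DMSO control.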

[6] = biological target: T3, Histone-lysine N-methyltransferase SMYD1 (Homo sapiens) (UniProt Q8NB12); experiment: Binding affinity to recombinant human SMYD1 expressed in Sf9 insect cells assessed as change in melting temperature at 120 uM by SYPRO Orange staining based thermal shift assay; method in brief: as §1
T3 sequence (whole entry): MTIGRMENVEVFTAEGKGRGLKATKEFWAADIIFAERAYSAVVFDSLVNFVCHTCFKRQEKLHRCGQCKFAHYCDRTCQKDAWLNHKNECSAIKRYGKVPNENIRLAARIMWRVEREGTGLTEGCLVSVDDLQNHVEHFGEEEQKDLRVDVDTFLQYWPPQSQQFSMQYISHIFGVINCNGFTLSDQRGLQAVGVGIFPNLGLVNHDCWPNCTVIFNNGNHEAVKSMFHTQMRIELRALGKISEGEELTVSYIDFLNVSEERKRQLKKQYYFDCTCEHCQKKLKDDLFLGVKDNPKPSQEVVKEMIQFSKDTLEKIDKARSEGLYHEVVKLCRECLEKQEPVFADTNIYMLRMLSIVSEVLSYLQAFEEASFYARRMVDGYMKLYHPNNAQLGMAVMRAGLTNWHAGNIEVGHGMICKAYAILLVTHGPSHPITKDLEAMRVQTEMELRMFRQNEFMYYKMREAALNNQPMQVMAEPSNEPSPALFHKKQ

[7] = biological target: T2, Histone-lysine N-methyltransferase SMYD3 (Homo sapiens); experiment: Binding affinity to recombinant human SMYD3 expressed in Escherichia coli assessed as change in melting temperature at 10 to 200 uM by SYPRO Orange staining based thermal shift assay; settings: dose 10-200 µM
Method in brief: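 Full-length untagged SMYD3 (aa 1–428, E. coli, His tag removed by TEV) at 1.5–2.0 µM with 5x SYPRO Orange in 20 mM Tris pH 7.0, 150 mM NaCl, 1.0 mM DTT; compound titration 10–200 µM; 4% DMSO control; melting scanned 25–80 °C at 0.1 °C/s; Tm shift read.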

[8] = Dissociation constant, pKa of compound; format: physicochemical
[9] = tested on: Histone-lysine N-methyltransferase SMYD3 (Homo sapiens), Q9H7B4 [UNDEFINED MUTATION]; experiment: Inhibition of SMYD3 catalytic inactive mutant co-expressed with HA-tagged MAP3K2 transfected in human HeLa cells assessed as reduction of MAP3K2-K260me3 level upto 10 uM incubated for 20 hrs by Western blotting analysis; format: cell-based
Method in brief: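 After 4 h, compound or DMSO for 20 h. Lysates immunoblotted for MAP3K2-K260me3 (in-house antibody), HA, SMYD3 and MAP3K2 with infrared secondaries. K260me3 signal normalized to HA; three technical replicates, mean ± SEM, nonlinear fit.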

C[C@H]1CC(=O)Nc2cc(C(=O)NCCC3CC3)ccc2N1C(=O)NC1CCNCC1
IC50 [1]: 396 nM | deltaTm [2]: 6.77 K | logD [3]: 1.3 | solubility kinetic [4]: 252 µg/mL (≈ 609 µM)

CCCCNC(=O)c1ccc2c(c1)NC(=O)CC(C)N2C(=O)CCC1CCCC1 (configuration not stated)
deltaTm [5]: 0.2 K | IC50 [1]: 18000 nM | deltaTm [6]: -0.2 K | deltaTm [7]: 0.4 K

C[C@H]1CC(=O)Nc2cc(C(=O)NCCC3CC3)ccc2N1C(=O)N1CC[C@@H](N)C1.Cl
IC50 [1]: 832 nM | deltaTm [2]: 5.91 K | logD [3]: 1.4 | solubility kinetic [4]: 330 µg/mL

C[C@H]1CC(=O)Nc2cc(C(=O)NCCC3CC3)ccc2N1C(=O)N(C)C1CCN(CC(F)(F)F)CC1
IC50 [1]: 5560 nM | deltaTm [2]: 3.34 K | logD [3]: 2.4 | solubility kinetic [4]: 345 µg/mL (≈ 677 µM)

CCCCCNC(=O)c1ccc2c(c1)NC(=O)CC(C)N2C(=O)C1CCCC1 (configuration not stated)
deltaTm [5]: 0.1 K | IC50 [1]: 27000 nM | deltaTm [6]: -0.1 K | deltaTm [7]: 0 K

C[C@H]1CC(=O)Nc2cc(C(=O)N(C)CCC3CC3)ccc2N1C(=O)N1CC2CC2C1 (some centres not stated)
IC50 [1]: 2640 nM | deltaTm [2]: 3.9 K

CCCNC(=O)c1ccc2c(c1)NC(=O)CC(C)N2C(=O)c1cccs1 (configuration not stated)
deltaTm [5]: 0 K | IC50 [1]: 18000 nM | deltaTm [6]: -0.2 K | deltaTm [7]: 0.2 K

C[C@@H]1CC(=O)Nc2cc(C(=O)NCCC3CC3)ccc2N1C(=O)N1CCC(N)CC1
logD [3]: 1.4 | solubility kinetic [4]: 320 µg/mL (≈ 775 µM)

CCCCNC(=O)c1ccc2c(c1)NC(=O)CC(C)N2C(=O)c1cccc(F)c1 (configuration not stated)
deltaTm [5]: 0.2 K | deltaTm [6]: 0 K | deltaTm [7]: 0 K

CC1CC(=O)Nc2cc(C(=O)NCCC3CC3)ccc2N1C(=O)c1ccccc1 (racemic)
IC50 [1]: 1970 nM | deltaTm [2]: 3.9 K | logD [3]: 2.1 | solubility kinetic [4]: 95.5 µg/mL (≈ 244 µM)

CCN1CCN(C(=O)N2c3ccc(C(=O)NCCC4CC4)cc3NC(=O)C[C@@H]2C)CC1
IC50 [1]: 459 nM | deltaTm [2]: 7.34 K | logD [3]: 1.7 | solubility kinetic [4]: > 428 µg/mL

CC1CC(=O)Nc2cc(C(=O)NCCC3CCC3)ccc2N1C(=O)c1ccccc1 (racemic)
IC50 [1]: 1850 nM | deltaTm [2]: 4.77 K | logD [3]: 2.4 | solubility kinetic [4]: 87.5 µg/mL (≈ 216 µM)

CCN1CCC(N(C)C(=O)N2c3ccc(C(=O)NCCC4CC4)cc3NC(=O)C[C@@H]2C)CC1
IC50 [1]: 177 nM | deltaTm [2]: 8.2 K | logD [3]: 1.5 | solubility kinetic [4]: > 456 µg/mL

C[C@H]1CC(=O)Nc2cc(C(=O)NCCC3CC3)ccc2N1C(=O)N1CC[C@H](N)C1.Cl
IC50 [1]: 259 nM | deltaTm [2]: 7.56 K | logD [3]: 1.4 | solubility kinetic [4]: 294 µg/mL

C[C@H]1CC(=O)Nc2cc(C(=O)NCCC3CC3)ccc2N1C(=O)N1CCN(CC(F)(F)F)CC1
IC50 [1]: 1510 nM | deltaTm [2]: 5.26 K | logD [3]: 2.2

C[C@H]1CC(=O)Nc2cc(C(=O)NCCC3CC3)ccc2N1C(=O)N1CCC(F)(F)CC1
IC50 [1]: 2330 nM | deltaTm [2]: 5.6 K | logD [3]: 2.1 | solubility kinetic [4]: 231 µg/mL (≈ 531 µM)

C[C@H]1CC(=O)Nc2cc(C(=O)NCCC3CC3)ccc2N1C(=O)N1CCC(NCC(F)(F)F)CC1
IC50 [1]: 1030 nM | deltaTm [2]: 5.63 K | logD [3]: 2.2 | solubility kinetic [4]: 312 µg/mL (≈ 631 µM)

CCCCNC(=O)c1ccc2c(c1)NC(=O)CC(C)N2C(=O)c1ccccc1F (configuration not stated)
deltaTm [5]: 0 K | IC50 [1]: 12000 nM | deltaTm [6]: 0 K | deltaTm [7]: 0.7 K | deltaTm [2]: 2.4 K

C[C@H]1CC(=O)Nc2cc(C(=O)NCCC3CC3)ccc2N1C(=O)N1CCC(N)CC1
logD [3]: 1.4 | solubility kinetic [4]: 318 µg/mL (≈ 768 µM)

C[C@H]1CC(=O)Nc2cc(C(=O)NCCC3CC3)ccc2N1C(=O)N1CCCNCC1
IC50 [1]: 54.2 nM | deltaTm [2]: 8.46 K | logD [3]: 1.4 | solubility kinetic [4]: > 414 µg/mL | pKa [8]: 8.8

C[C@H]1CC(=O)Nc2cc(C(=O)NCCC3CC3)ccc2N1C(=O)N1CCNCC1
IC50 [1]: 252 nM | deltaTm [2]: 7.42 K | logD [3]: 1.4 | solubility kinetic [4]: 374 µg/mL (≈ 936 µM)

C[C@H]1CC(=O)Nc2cc(C(=O)NCCC3CC3)ccc2N1C(=O)N(C)C1CCNCC1
IC50 [1]: 493 nM | deltaTm [2]: 6.1 K | logD [3]: 1.3 | solubility kinetic [4]: 257 µg/mL (≈ 602 µM)

CCCCCNC(=O)c1ccc2c(c1)NC(=O)CC(C)N2C(=O)c1ccc(C)cc1 (configuration not stated)
deltaTm [5]: 0.2 K | IC50 [1]: 22000 nM | deltaTm [6]: 0.2 K | deltaTm [7]: 0.2 K

C[C@H]1CC(=O)Nc2cc(C(=O)NCCC3CC3)ccc2N1C(=O)N1CCC(F)(F)C1
IC50 [1]: 763 nM | deltaTm [2]: 6.16 K | logD [3]: 2 | solubility kinetic [4]: 294 µg/mL (≈ 700 µM)

C[C@H]1CC(=O)Nc2cc(C(=O)NCCC3CC3)ccc2N1C(=O)N1CCN(CCO)CC1
IC50 [1]: 1080 nM | deltaTm [2]: 5.63 K | logD [3]: 1.5 | solubility kinetic [4]: 254 µg/mL (≈ 573 µM)

C[C@@H]1CC(=O)Nc2cc(C(=O)NCCC3CC3)ccc2N1C(=O)N1CC2CC2C1 (some centres not stated)
IC50 [1]: 2530 nM | deltaTm [2]: 5.15 K

C[C@@H]1CC(=O)Nc2cc(C(=O)N(C)CCC3CC3)ccc2N1C(=O)N1CC2CC2C1 (some centres not stated)
IC50 [1]: > 100000 nM | inhibition [9]: inactive

CCCCCNC(=O)c1ccc2c(c1)NC(=O)CC(C)N2C(=O)c1ccccc1F (configuration not stated)
deltaTm [5]: 0.2 K | IC50 [1]: 24000 nM | deltaTm [6]: -0.2 K | deltaTm [7]: 0.2 K
